Results taken from PMC4369925 (Current molecular medicine, 2014).
Residues, ends and D or L forms follow the SMILES beside them.

How the values were obtained:
[1] = target: T1, rPRCP1 (Homo sapiens, UniProt P42785); assay: Peptide inhibition of rPRCP1 hydrolysis of APpNA; type: biochemical
T1 sequence (P42785 46-496): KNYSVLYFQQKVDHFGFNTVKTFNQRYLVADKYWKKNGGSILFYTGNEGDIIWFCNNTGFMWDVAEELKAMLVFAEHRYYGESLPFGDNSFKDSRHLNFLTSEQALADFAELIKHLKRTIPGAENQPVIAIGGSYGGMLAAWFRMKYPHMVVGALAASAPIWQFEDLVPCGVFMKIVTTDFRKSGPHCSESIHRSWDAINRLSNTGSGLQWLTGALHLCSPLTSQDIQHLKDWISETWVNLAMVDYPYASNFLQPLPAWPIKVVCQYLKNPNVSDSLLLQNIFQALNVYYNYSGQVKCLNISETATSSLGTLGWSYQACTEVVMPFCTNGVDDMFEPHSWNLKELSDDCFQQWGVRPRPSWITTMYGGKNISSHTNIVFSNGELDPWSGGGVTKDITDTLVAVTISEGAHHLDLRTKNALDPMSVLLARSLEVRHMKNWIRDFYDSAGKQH
In short: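 Recombinant PRCP1 hydrolysis of APpNA was measured at 37°C with sub-saturating substrate relative to Km. The initial hydrolysis rate was read at 405 nm in triplicate. Percent inhibition = [1 − (sample − blank)/(total − blank)] × 100, and IC50 and inhibition type were derived from it.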

[2] = system: plasma kallikrein; assay: Autoactivation of human plasma PK with rPKs, fluid-phase assay; type: biochemical; conditions: 1 h
In short: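 Recombinant PK was expressed in stably transfected HEK cells in serum-free conditioned medium, purified by S-Sepharose cation exchange (pH 5.2, NaCl gradient) and dialysed into TBS pH 7.4. Plasma PK and rPKs, 25 nM each, were incubated in triplicate for 1 h at 37°C. […], kallikrein was assayed with or without a kallikrein inhibitor using 0.5 mM S2302 for 1 h at 37°C, read at 405 nm.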

[3] = target: T1, rPRCP1; assay: Hydrolysis of X-Pro-pNA chromogenic substrates by rPRCP1; type: biochemical; conditions: for ratio of Km to the Km of GPpNA: rPRCP1, X-Pro-pNA, 37°C 1 h, 405 nm, ratio <1 more selective than GPpNA
In short: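 Recombinant PRCP1 was expressed in Schneider 2 cells. Increasing concentrations of X-Pro-pNA substrates were incubated with it in HEPES-carbonated buffer (pH 7.1, 2 mM CaCl2, 1 mM MgCl2, 0.1% gelatin) at 37°C for 1 h in the dark; two substrates needed 24 h. pNA release was read at 405 nm. Runs were in duplicate, at least 3 times, and data were fit to Michaelis–Menten.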

[4] = system: rPRCP activation of PK; assay: rPRCP activation of PK bound to HK on microtiter plate; type: biochemical, human; conditions: rPRCP 3 μg, HK-coated plate, 1 h
In short: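 Plasma PK, wild-type rPK or mutant rPKs (25 nM) were added to HK-coated microtiter wells with or without recombinant PRCP in HEPES-carbonate buffer pH 7.1 for 1 h at 37°C. Some wells also received a peptide blocking PK–HK binding (0.1 mM). S2302 (0.5 mM) was then added for 1 h at 37°C and read at 405 nm; three experiments.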

[5] = system: PRCP1-dependent PK activation on HPAEC; assay: PRCP1-dependent PK activation; type: cell-based, human; conditions: 25 nM rPK + 25 nM HK on HPAEC

**Q.** How did the IC50 [1] turn out when `CSCC[C@H](NC(=O)[C@H](CCC(N)=O)NC(=O)[C@H](C)NC(=O)[C@H](CCCCN)NC(=O)CNC(=O)[C@@H](N)CC(=O)O)C(=O)N[C@@H](CCC(N)=O)C(=O)N[C@@H](CO)C(=O)N1CCC[C@H]1C(=O)N[C@@H](C)C(=O)O` [DGK10] (H-DGKAQMQSPA-OH) was run?
**A.** 600 µM

**Q.** With `Cc1cc(Oc2nc(Oc3cccc(C(=N)N)c3)c(F)c(NC(C)CCc3ccccc3)c2F)c(C(=O)O)cc1N(C)C` (centres unmarked) [PF048, reference compound] as the compound, how does the “block of autoactivation of PK (in words)” value ([2]; 100 nM inhibitor, plasma PK 25 nM + rPK mutants 25 nM) read?
**A.** block

**Q.** How did the “ratio of Km to the Km of GPpNA” value [3] turn out when “Ala-Pro-paranitroanilide [APpNA, reference compound]” was run?
**A.** 0.4

**Q.** What does the source list for Ser-Pro-paranitroanilide [SPpNA]?
**A.** product turnover (kcat) compared with APpNA and GPpNA ([3]; rPRCP1, Michaelis-Menten fit): not significantly different; ratio of Km to the Km of GPpNA [3]: 0.23; catalytic efficiency (kcat/Km), times higher than GPpNA ([3]; rPRCP hydrolysis): 6-7 times; catalytic efficiency (kcat/Km), fold higher than APpNA ([3]; rPRCP hydrolysis, printed as 'at least'): 2-3 fold

**Q.** Which results are given for “rPK^P637A: recombinant PK, C-terminal Pro-Ala replaced by Ala-Ala”?
**A.** activability by rPRCP (in words) ([4]; 25 nM rPK): significantly more activable by rPRCP than wild type rPK; autoactivation of plasma PK (in words) ([2]; plasma PK 25 nM + rPK 25 nM, S2302): lower threshold for autoactivation

**Q.** How did the “degree of activation by rPRCP relative to wild type plasma PK” value ([4]; 25 nM PK) turn out when “wild type rPK: recombinant wild type human prekallikrein” was run?
**A.** about 66%

**Q.** And the “activation to plasma kallikrein on HPAEC (in words)” value [5]?
**A.** less than half
